Measurements gathered from unrelated publications.
Target: Dual specificity testis-specific protein kinase 1 (TESK1, Homo sapiens, UniProt Q15569)

The remaining activity of `COc1cc(Nc2cnc(C#N)c(O[C@H](C)CN(C)C)n2)ncc1-c1cnn(C)c1` is reported as 110% (enzyme activity; inhibitor; radiometric; 1 µM).
The remaining activity of `Cc1ccc(C(=O)Nc2ccc(CN3CCN(C)CC3)c(C(F)(F)F)c2)cc1C#Cc1cnc2cccnn12` is reported as 100% (enzyme activity; inhibitor; 23.5 nM).
The remaining activity of `O=C(Nc1cnn(-c2csc(C(=O)NC3COC3)c2)c1)Nc1ccccc1Cl` is reported as 100% (enzyme activity; inhibitor; 5 µM).
`c1ccc(N2CCN(Cc3nc4ccccc4[nH]3)CC2)nc1` has a remaining binding of 97% (binding; competition with immobilised ligand; 1 µM).
`Cc1sc(C(=O)NC2COC2)cc1-n1cc(NC(=O)Nc2c(F)cccc2Cl)cn1` gave a remaining activity of 88% (enzyme activity; inhibitor; 10 µM).
With `O=C1CCc2cc(Nc3cc(OC4CCOCC4)c([N+](=O)[O-])cc3Cl)ccc2N1` the remaining binding was 92% (cell-free assay; competition with immobilised ligand; 1 µM).
For `COc1cc(/C=C/C(=O)CC(=O)/C=C/c2ccc(O)c(OC)c2)ccc1O`, the activity vs control was 101% (enzyme activity; inhibitor; 1 µM).
The remaining signal of `Nc1ncnc2occ(-c3ccc(NC(=O)Nc4cc(C(F)(F)F)ccc4F)cc3)c12` is reported as 7.4% (cell-free assay; inhibitor; 20 µM).
The remaining activity of `CC(C)(O)[C@H]1CC[C@H](Nc2ccc3ncc(-c4cccc(C(F)(F)F)c4)n3n2)CC1` is reported as 83.5% (enzyme activity; inhibitor; 1 µM).
